TCR CD3 inh: blocks the human TCR-CD3 interaction. TAMRA-labeled TCR probe fluorescence, biochemical. inhibition, % at 9.4 µM. 360,000 tested, 0.37% active. AID 651800; in the data active means inhibition above about 19%;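 further: recombinant mutant TCR 2C K166C tagged with TAMRA read by polarization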
LEDGF integ inh: blocks HIV-1 LEDGF/p75-dependent DNA integration. TR-FRET IN-LEDGF/p75 DNA integration, Eu/Cy5. inhibition, % at 3.7 µM. 370,000 tested, 0.64% active. AID 743269;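 active means inhibition above the screen-wide mean plus 3 SD, cut at about 13% in these data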;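 further: signal is the Cy5 over europium emission ratio at 671 and 618 nm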
ARFGAP1 inh: inhibitors of rat ARFGAP1. Arfgap1-stimulated ARF1 GTP hydrolysis, GDP FP detection. inhibition, % at 16.5 µM. 360,000 tested, 0.26% active. AID 651572;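 active means inhibition above a per-plate limit, mean inhibition of low control wells plus 3 SD, cut at about 25% in these data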
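System: truncated rat Arfgap1 GAP domain / Benchmarks: high control wells lacking Arfgap1, low control full reaction with DMSO / Times: compound-enzyme preincubation 20 min, reaction 120 min, detection 60 min, 25 °C / Repeats: one replicate per compound / Also added: human ARF1(Δ1-17)-GTP substrate / Measured by: Tracer-displacement fluorescence polarization with EDTA stop, 620/688 nm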
ASAP1 GAP inh: ASAP1 ArfGAP inhibition | AID 624377 | 360,000 tested, 0.19% active | inhibition, % at 16.5 µM | Q9ULH1 | ASAP1-stimulated ARF1 GTP hydrolysis, GDP FP detection; in the data active means inhibition above about 25%
UHRF1 MBD2 ctr: blocks human UHRF1 binding to methylated DNA; UHRF1 binding to methylated oligo, TR-FRET; inhibition, % at 4.4 µM; Q96T88; AID 687016; 370,000 tested, 0.75% active;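 further: UHRF1 SRA domain binding a hemimethylated CpG hairpin DNA probe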
Target sequence (Q96T88 whole entry, looked up, the tested form may be a part): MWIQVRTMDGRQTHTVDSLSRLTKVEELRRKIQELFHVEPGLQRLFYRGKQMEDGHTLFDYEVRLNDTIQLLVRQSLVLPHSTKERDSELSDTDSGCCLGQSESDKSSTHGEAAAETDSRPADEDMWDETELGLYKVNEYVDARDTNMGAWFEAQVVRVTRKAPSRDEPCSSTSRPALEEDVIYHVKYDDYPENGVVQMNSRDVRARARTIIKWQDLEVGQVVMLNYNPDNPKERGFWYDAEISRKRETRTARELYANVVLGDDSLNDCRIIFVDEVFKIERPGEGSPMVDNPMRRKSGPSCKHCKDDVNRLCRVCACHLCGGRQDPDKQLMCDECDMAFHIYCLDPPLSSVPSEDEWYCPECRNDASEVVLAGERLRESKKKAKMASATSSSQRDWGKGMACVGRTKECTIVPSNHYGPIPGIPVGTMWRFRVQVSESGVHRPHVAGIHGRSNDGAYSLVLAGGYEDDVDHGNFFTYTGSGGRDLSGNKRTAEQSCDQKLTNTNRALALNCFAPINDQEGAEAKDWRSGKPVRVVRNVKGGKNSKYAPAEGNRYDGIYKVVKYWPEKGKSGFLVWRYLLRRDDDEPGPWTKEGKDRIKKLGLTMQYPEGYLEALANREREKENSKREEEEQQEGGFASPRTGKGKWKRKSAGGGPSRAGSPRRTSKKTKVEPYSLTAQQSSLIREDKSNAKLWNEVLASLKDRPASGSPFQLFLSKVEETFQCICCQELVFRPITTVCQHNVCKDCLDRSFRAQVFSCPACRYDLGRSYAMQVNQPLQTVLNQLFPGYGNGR
MBD2 DNA inh: MBD2-methylated oligo binding inhibition | 370,000 tested, 0.31% active | TR-FRET, MBD2 binding to methylated oligonucleotide | inhibition, % at 4.4 µM | Q9UBB5; in the data active means inhibition above about 13%
UHRF1 DNA bind: inhibits human UHRF1 binding to methylated oligonucleotide, MBD2 counter-screen. shares compounds with MBD2 DNA inh. TR-FRET. inhibition, % at 4.4 µM. 1,000 tested, 25% active. AID 720530;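 further: UHRF1 SRA domain binding a labeled hemimethylated CpG hairpin DNA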
MBD2 confirm: confirmation of human MBD2-DBD methylated oligonucleotide binding inhibitors | shares compounds with MBD2 DNA inh | TR-FRET MBD2-DBD binding to methylated oligonucleotide | inhibition, % at 4.4 µM | 1,000 tested, 26% active; in the data active means inhibition above about 14%
Each line names hits and unclear results; the compound was inactive in the other large screens (follow-up assays come after a bar, where shown); ! = a repeat was not active. The list is not random: actives were taken first. Their share in the collection is about 2%. Unless noted, no stated cut-off is given here; in the data, active means inhibition above about 21%; inactive means the rest.

CCSc1nc(O)c(Cc2ccccc2)c(=O)[nH]1	MBD2 DNA inh 13 | UHRF1 DNA bind inactive | MBD2 confirm inactive
COc1cc(Cl)c(C)cc1NC(=O)CSc1sc2c(O)cc(=O)[nH]c2c1C#N	UHRF1 MBD2 ctr 33.1, MBD2 DNA inh 17.5 | UHRF1 DNA bind inactive | MBD2 confirm inactive
Cc1[nH][nH]c(=O)c1C(c1ccc(-c2ccc(Cl)c(Cl)c2)o1)c1c(C)[nH][nH]c1=O	none
O=C1N[C@@H](Cc2ccccc2)COC(=O)[C@@H](Cc2ccc(F)cc2)CC/C=C/C[C@H]1CC(=O)N(CCO)Cc1ccccc1	MBD2 DNA inh 15.4 | UHRF1 DNA bind inactive | MBD2 confirm inactive
O=C(N=C1SC2CS(=O)(=O)CC2N1CCc1ccccc1)C1CCCCC1 (stereo not given)	MBD2 DNA inh 86.3 | UHRF1 DNA bind inactive | MBD2 confirm inactive
O=C1OCC(c2ccccc2)=C1c1ccccc1	UHRF1 MBD2 ctr 21.5, MBD2 DNA inh 22.4 | UHRF1 DNA bind 36.3 | MBD2 confirm 38.3
Cc1ccc(N(C(=O)CNC(=O)c2ccco2)C(C(=O)NC2CCCCC2)c2cccnc2)cc1 (stereo not given)	none
COc1ccc(C(=O)NCc2cccnc2)cc1C(=O)NCc1cccnc1	none
CCCOc1ccc(N2C(=O)CC(N(Cc3ccco3)C(=O)CCC(=O)O)C2=O)cc1 (stereo not given)	MBD2 DNA inh 16.3 | UHRF1 DNA bind inactive | MBD2 confirm inactive
CC(NC(=O)c1ccco1)C(=O)N1CCCCC1 (stereo not given)	none
Cc1ccc(-n2nc3c(c2NC(=O)c2cccs2)CS(=O)(=O)C3)c(C)c1	MBD2 DNA inh 15.2 | UHRF1 DNA bind inactive | MBD2 confirm inactive
O=C(O)CCN(Cc1ccccc1)S(=O)(=O)c1ccc(Cl)cc1F	none
Cn1c(=O)c2c(ncn2CC2OCCO2)n(C)c1=O	MBD2 DNA inh 35 | UHRF1 DNA bind inactive | MBD2 confirm inactive
CCCCn1c(N)c(N(CCOC)C(=O)c2ccc(N(C)S(=O)(=O)c3ccc(C)cc3)cc2)c(=O)[nH]c1=O	none
COC(=O)[C@@H]1N=C(c2ccc(OC)cc2)O[C@]12C(=O)N(Cc1cn(-c3ccccc3)nn1)c1cccc(Cl)c12	none (no result: TCR CD3 inh, ARFGAP1 inh, ASAP1 GAP inh)
Cc1cc(NC(=O)C2CCN(S(=O)(=O)c3cnc[nH]3)CC2)ccc1Br	MBD2 DNA inh 13.8 | UHRF1 DNA bind inactive | MBD2 confirm inactive
CC(=O)c1ccccc1NC(=O)COC(=O)C1CCCN1S(=O)(=O)c1ccccc1F (stereo not given)	MBD2 DNA inh 15.4 | UHRF1 DNA bind inactive | MBD2 confirm inactive
COc1ccc(N2CC(C(=O)OCC(=O)Nc3cc(C)on3)CC2=O)cc1 (stereo not given)	UHRF1 MBD2 ctr 41.1, MBD2 DNA inh 19.6 | UHRF1 DNA bind inactive | MBD2 confirm inactive
COC(=O)Cc1nnn2c1[C@H](C)[C@H](c1cccc(OC)c1OC)OCC2	UHRF1 MBD2 ctr 26.3, MBD2 DNA inh 16.0 | UHRF1 DNA bind inactive | MBD2 confirm inactive
C=C(C)Cn1c(SCC(=O)NN=Cc2c(O)ccc3ccccc23)nnc1-c1ccc(Br)cc1	none (no result: TCR CD3 inh, ARFGAP1 inh, ASAP1 GAP inh)
CCC(=O)N1CC2(CC(c3cccc(NC(=O)CC(c4ccccc4)c4ccccc4)c3)=NO2)C[C@H]1C(N)=O (stereo not given in full)	none
O=C(CCc1ccccc1)N[C@H]1[C@@H](OC(=O)c2cccnc2)CCC[C@]12C(=O)N(Cc1ccccc1)c1ccccc12	MBD2 DNA inh 17.1 (no result: TCR CD3 inh, ARFGAP1 inh, ASAP1 GAP inh) | UHRF1 DNA bind inactive | MBD2 confirm inactive
C/C(=N/NC(=O)c1ccco1)c1ccc(NC(=O)c2ccc(F)cc2)cc1	MBD2 DNA inh 13.7 | UHRF1 DNA bind inactive | MBD2 confirm inactive
O=C(/C=C\c1ccco1)Nc1nc(-c2ccccc2)cs1	none
COc1ccc(OC)c(NC(=O)CN2c3cccc4cccc(c34)S2(=O)=O)c1	none
CC1(C(=O)NS(=O)(=O)c2ccc(F)cc2F)CCN1C(=O)CCc1ccc(Cl)cc1Cl (stereo not given)	MBD2 DNA inh 26.4 | UHRF1 DNA bind inactive | MBD2 confirm inactive
COc1ccc(CC(=O)N2CCN(c3cccc(C)c3C)CC2)cc1	MBD2 DNA inh 15.8 | UHRF1 DNA bind inactive | MBD2 confirm inactive
CCOC(=O)N1CCN(C(=O)C[C@@H]2C[C@@]3(C(=O)OCC)CCCC=C3N(CCC3=CCCCC3)C2=O)CC1	MBD2 DNA inh 20 | UHRF1 DNA bind inactive | MBD2 confirm inactive
CCCN(C(=O)c1cc2c(s1)CCC2)c1c(N)n(Cc2ccccc2)c(=O)[nH]c1=O	MBD2 DNA inh 13.4 | UHRF1 DNA bind inactive | MBD2 confirm 17.7
CN(C)[C@@H]1CCN(c2cccc3c2S(=O)(=O)N2CC[C@@H](C2)O3)C1	none (no result: TCR CD3 inh, ARFGAP1 inh, ASAP1 GAP inh)
NC1=NS(=O)(=O)Nc2ccccc21	none (no result: TCR CD3 inh, ARFGAP1 inh, ASAP1 GAP inh)
C=C(C)C(=O)Nc1cccc(C2=NOC3(C2)C[C@H](C(N)=O)N(C(=O)c2ccccc2C(=O)c2ccccc2)C3)c1 (stereo not given in full)	UHRF1 MBD2 ctr 79.6, MBD2 DNA inh 31.1 | UHRF1 DNA bind 66.5 | MBD2 confirm 42.1
CS(=O)(=O)c1ccc(C2=C(c3ccccc3)C(=O)OC2)cc1	UHRF1 MBD2 ctr 34.4, MBD2 DNA inh 33.4 | UHRF1 DNA bind 45.6 | MBD2 confirm 45.4
COc1ccc(/C=N/NC(=O)c2ccncc2)cc1Cn1nc([N+](=O)[O-])c(Br)c1C	none
Cc1ccc(O)c(CNc2cccc3cccnc23)c1	none
COc1ccc(/C=C(\C#N)C(=O)N2CCOCC2)cc1Br	MBD2 DNA inh 40.8 | UHRF1 DNA bind inactive | MBD2 confirm inactive
Cc1c(C)n(CCN(C)C)c2ccc(C(=O)OCCN(C)C)cc12	MBD2 DNA inh 13.4 | UHRF1 DNA bind 23.5 | MBD2 confirm inactive
Cc1ccc(S(=O)(=O)N(CC(=O)NCc2cccnc2)C2CCCCC2)cc1	none
C/C=C/C(=O)Nc1cccc(C2=NOC3(C2)C[C@@H](C(N)=O)N(C(=O)c2cc([N+](=O)[O-])cc([N+](=O)[O-])c2)C3)c1 (stereo not given in full)	MBD2 DNA inh 16.3 | UHRF1 DNA bind inactive | MBD2 confirm inactive
Cc1ccc(C2NC(=S)NC3=C2C(=O)CCC3)cc1 (stereo not given)	UHRF1 MBD2 ctr 24.4, MBD2 DNA inh 13.8 | UHRF1 DNA bind inactive | MBD2 confirm inactive
O=C(COC(=O)Cc1cccc(C(F)(F)F)c1)NCc1ccco1	UHRF1 MBD2 ctr 35, MBD2 DNA inh 17 | UHRF1 DNA bind 21 | MBD2 confirm inactive
Fc1cccc(-c2cncc(N3CCN(CCN4CCCC4)CC3)n2)c1	none

Source: PubChem BioAssay
